Bioassay records: PubChem BioAssay, Broad Institute
GASC1 inh: inhibitors of GASC-1 (KDM4C) histone demethylase, primary screen, biochemical, single concentration HTS; AID 720574, 2013; Lysine-specific demethylase 4C (Homo sapiens), Q9H3R0; inhibition, % at 12.5 µM; GST-KDM4C 2-372, H3K9me3 peptide, LANCE TR-FRET; 96,000 tested, 0.15% active;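 active = mean replicate inhibition above about 25%, with at least 55% of replicates also reaching it, limit read from the data, passing the limit was not always enough; inconclusive = only one of those two conditions met; inactive = neither condition met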
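System: N-terminal GST-fused human GASC-1 (KDM4C) fragment, residues 2-372; amount: enzyme final amount 10 nM; incubation: reaction 30 min RT, detection step 1 h RT; medium: HEPES buffer, pH 7.5, plus ascorbate; technique: LANCE TR-FRET, Eu antibody, ULight-streptavidin, EDTA, ex 340 nm, em 618/671 nm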
T cruzi growth-1: T. cruzi intracellular proliferation inhibitors, primary screen, cell-based, beta-gal Tulahuen parasites, NIH3T3 host, luminescence; T. cruzi beta-gal in NIH3T3, GalScreen luminescence, 90 h; inhibition, % at 8.34 µM; 77,000 tested, 5.9% active; AID 624255, 2012;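 active = mean inhibition above about 93%, with at least 55% of replicates each passing it, limit read from the data, passing the limit was not always enough; inconclusive = only one of those two conditions holds; inactive = neither condition holds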
Pf Dd2 inh: P. falciparum Dd2 growth inhibitors, primary screen, SYBR Green fluorescence, single dose replicates | 72 h; stronger effect = lower value | activity change, % at 10 µM | 94,000 tested, 2.3% active; in the data active = activity change below about -80%; inconclusive = no clear call, values can overlap the other calls
IDH1 mut inh: inhibitors of IDH1 R132H reductase, primary screen, biochemical, plate reader, single point. diaphorase/resazurin fluorescence, 60 min. inhibition, % at 10 µM. 70,000 tested, 0.18% active. AID 624101, 2012; in the data active = inhibition above about 34%; inconclusive = no clear call, values can overlap the other calls; inactive = below about 11%
Target sequence (O75874 whole entry R132H): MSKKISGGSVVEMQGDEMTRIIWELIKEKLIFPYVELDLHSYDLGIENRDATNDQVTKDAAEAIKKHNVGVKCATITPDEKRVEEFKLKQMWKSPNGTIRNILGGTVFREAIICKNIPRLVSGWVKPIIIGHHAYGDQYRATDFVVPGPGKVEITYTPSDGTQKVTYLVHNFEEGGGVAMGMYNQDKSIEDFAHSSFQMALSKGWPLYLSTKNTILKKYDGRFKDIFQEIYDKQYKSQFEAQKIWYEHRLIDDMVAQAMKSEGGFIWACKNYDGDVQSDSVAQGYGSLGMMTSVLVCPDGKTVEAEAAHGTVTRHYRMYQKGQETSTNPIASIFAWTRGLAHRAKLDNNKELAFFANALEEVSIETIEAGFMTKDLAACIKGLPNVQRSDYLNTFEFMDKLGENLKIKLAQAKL
T cruzi growth-2: T. cruzi intracellular proliferation inhibitors, confirmation, cell-based, NIH3T3 host, beta-gal parasite, luminescence, cherry-pick. T. cruzi beta-gal in NIH3T3, GalScreen luminescence, 90 h. AID 651739, 2012. inhibition, % at 8.35 µM. 5,600 tested, 72% active. shares compounds with T cruzi growth-1;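 active = mean replicate inhibition above about 95% and at least 55% of replicates individually reaching it, limit read from the data; inconclusive = only one of the two criteria is met; inactive = neither criterion is met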
T cruzi growth-3: inhibitors of intracellular T. cruzi replication, confirmation, NIH3T3 host cells, beta-gal parasites, cherry-pick, set 2; inhibition, % at 2.09 µM; shares compounds with T cruzi growth-1; T. cruzi beta-gal in NIH3T3, GalScreen luminescence, 90 h; 5,600 tested, 21% active;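 active = mean inhibition above about 95%, with at least 55% of replicates also reaching it, limit read from the data; inconclusive = meets just one of the two conditions; inactive = meets neither condition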
NIH3T3 tox: cytotoxicity in mouse NIH/3T3 fibroblasts, confirmation, cytotoxicity control for T. cruzi proliferation inhibitor project, cell-based, cherry-pick, single point; NIH/3T3 viability, CellTiter-Glo ATP luminescence, 90 h; AID 651742, 2012; 5,600 tested, 14% active; cytotoxicity (signal decrease), % at 8.35 µM; shares compounds with T cruzi growth-1;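 active = mean signal decrease across replicates above about 35% based on untreated-well scatter, with enough replicates individually passing, limit read from the data; inconclusive = no rule stated though some were filed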
3T3 cytotox 2: NIH/3T3 fibroblast cytotoxicity, confirmation, cytotoxicity control, cell-based, cherry-pick, single point, set 2 | shares compounds with T cruzi growth-1 | 5,600 tested, 56% active | NIH/3T3 viability, CellTiter-Glo ATP luminescence, 90 h | inhibition, % at 24.9 µM;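 active = mean loss of cell viability signal at or above a set limit, and enough replicates individually reaching it; inconclusive = meets only the mean limit or only the replicate share; inactive = meets neither condition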
A number is an active result; n = inactive; u = inconclusive; x = no result given. Sampled rows, rich in hits. Any-hit rate of the full collection: about 5.8%.

SMILES	GASC1 inh	T cruzi growth-1	Pf Dd2 inh	IDH1 mut inh	T cruzi growth-2	T cruzi growth-3	NIH3T3 tox	3T3 cytotox 2
COC(=O)c1cnn(-c2ccccc2)c1C=Nc1ccc(C)cc1	x	x	x	n	x	x	x	x
CCCNC(=O)[C@H]1[C@H](CO)[C@H]2Cn3c(ccc(-c4cccc(OC)c4)c3=O)[C@@H]1N2CCC	n	n	n	x	x	x	x	x
C[C@@H]1CCCCO[C@@H](CN(C)S(=O)(=O)c2cn(C)cn2)[C@H](C)CN([C@H](C)CO)C(=O)c2cc(NC(=O)Nc3cccc4ccccc34)ccc2O1	n	n	n	x	x	x	x	x
Cc1ccc(NC(=O)CSc2nnc(C)n2-c2ccc(Cl)cc2)c(Br)c1	x	x	x	n	x	x	x	x
COc1ccc(NC(=O)Nc2ccc3c(c2)C(=O)N([C@@H](C)CO)C[C@H](C)[C@H](CN(C)Cc2ccc(C(F)(F)F)cc2)OCCCC[C@@H](C)O3)cc1	n	96	n	n	105	102	n	n
C[C@H]1CN([C@@H](C)CO)S(=O)(=O)c2ccc(C#CC(C)(C)O)cc2O[C@H]1CN(C)Cc1ccc(-c2ccccc2)cc1	n	124.3	n	x	95.9	113.4	114.4	105.4
C[C@@H]1CN([C@H](C)CO)C(=O)CCCn2cc(nn2)CO[C@H]1CN(C)C(=O)c1ccc2ccn(C)c2c1	n	u	n	n	n	n	n	n
CC(C)NC(=O)N(C)C[C@H]1Oc2cc(-c3ccncc3)ccc2S(=O)(=O)N([C@@H](C)CO)C[C@H]1C	n	u	n	n	n	n	n	n
C[C@H](O)C#Cc1ccc([C@H]2[C@@H](CO)N3CCCCN(C(=O)Nc4ccccc4)C[C@H]23)cc1	n	108.7	n	x	n	n	n	n
COc1ccc(N(C(C)C(=O)Nc2ccccc2Cl)S(C)(=O)=O)cc1 (configuration not stated)	x	x	x	n	x	x	x	x
COc1ccc(-c2ccc3c(c2)O[C@@H](CN(C)C(=O)c2ccccc2F)[C@@H](C)CN([C@H](C)CO)S3(=O)=O)cc1	n	n	n	n	x	x	x	x
COc1cccc(OC)c1C(=O)NC(=S)Nc1cccc(-c2nn3c(C)nnc3s2)c1	x	x	x	n	x	x	x	x
COc1ccc(-c2ccc3c(c2)[C@@H]2[C@@H](CCN2C(=O)c2ccc4c(c2)OCO4)[C@@H](CO)N3C)cc1	n	100	n	x	105	100	n	n
CCc1csc(N2[C@@H](C#N)[C@@H](c3ccc(C4=CCCC4)cc3)[C@@H]2CO)n1	n	100.6	n	x	103.1	n	42.1	77.3
C[C@@H]1CN([C@@H](C)CO)C(=O)c2cc(C3=CCCCC3)cnc2O[C@@H]1CN(C)Cc1ccccc1	n	u	n	n	99.9	n	n	48.3
OC[C@H]1[C@H](c2ccc(C#CC3(O)CCCC3)cc2)[C@@H]2CN(Cc3cncnc3)CCCCN12	n	97.6	n	x	n	n	n	n
COCC#Cc1ccc([C@H]2[C@H](CO)N3CCCCN(S(=O)(=O)c4ccc(OC)cc4)C[C@@H]23)cc1	n	u	n	x	100	n	n	n
C[C@@H]1CN([C@H](C)CO)C(=O)c2cc(N(C)C)ccc2O[C@@H](C)CCCCO[C@H]1CN(C)S(C)(=O)=O	n	n	n	x	x	x	x	x
CCc1csc(N2[C@@H](C#N)[C@@H](c3ccc(-c4ccc(F)cc4)cc3)[C@@H]2CO)n1	n	97.6	n	x	97.8	n	48.6	83.1
COc1ccc(-c2ccc3c(c2)[C@@H]2[C@@H](CCN2C(=O)c2ccncc2)[C@H](CO)N3C)cc1	n	u	n	x	108	n	n	n
